Experimental data from different studies.
Target: Testis-specific serine/threonine-protein kinase 2 (TSSK2, Homo sapiens, UniProt Q96PF2)
One construct used (Q96PF2 1-358): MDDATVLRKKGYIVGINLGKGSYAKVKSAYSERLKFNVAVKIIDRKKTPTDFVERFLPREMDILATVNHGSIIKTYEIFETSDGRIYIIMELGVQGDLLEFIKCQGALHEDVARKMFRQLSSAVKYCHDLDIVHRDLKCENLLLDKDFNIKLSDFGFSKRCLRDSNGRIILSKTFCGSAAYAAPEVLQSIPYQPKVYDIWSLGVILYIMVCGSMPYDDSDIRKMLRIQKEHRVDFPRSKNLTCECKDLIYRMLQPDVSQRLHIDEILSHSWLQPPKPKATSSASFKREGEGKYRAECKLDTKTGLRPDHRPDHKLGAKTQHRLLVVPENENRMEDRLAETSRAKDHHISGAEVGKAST

CC(C)(C)c1nc(-c2cccc(NS(=O)(=O)c3c(F)cccc3F)c2F)c(-c2ccnc(N)n2)s1 — remaining activity (enzyme activity; inhibitor; radiometric; 1 µM): 86%
CCN(CC)CCNC(=O)c1c(C)[nH]c(/C=C2\C(=O)Nc3ccc(F)cc32)c1C — inhibition (enzyme activity; inhibitor; 10 µM): 54%
CCOc1cc(-c2nncn2C)ccc1Nc1ncc2cc(C)nc(NCC(C)(C)C)c2n1 — inhibition (enzyme activity; inhibitor; FRET; 1 µM): < 15%
COc1cc2ncnc(Nc3ccc(Oc4ccccc4)c(C)c3C)c2cc1OC — inhibition (enzyme activity; inhibitor; 1 µM): 3%
CN1CC(Oc2cnc(C#N)cc2-c2ccn3nc(NC(=O)C4CC4)cc3c2)C1 — inhibition (enzyme activity; inhibitor; 1 µM): 0%
CCCS(=O)(=O)Nc1ccc(F)c(C(=O)c2c[nH]c3ncc(-c4ccc(Cl)cc4)cc23)c1F — inhibition (enzyme activity; inhibitor; 1 µM): < 10%
N#CCCc1ccc2c(c1)-c1[nH]c3ccc([N+](=O)[O-])cc3c1CC(=O)N2 — remaining signal (cell-free assay; 0.5 µM): 78.7%
COc1cc(Cl)c(C(=O)N[C@@H](CN[C@H]2CC[C@@H](N)CC2)Cc2ccc(C#N)cc2)cc1-c1ccc(CN[C@H](C)c2ccc(C)cc2)o1 — remaining activity (enzyme activity; inhibitor; 1 µM): 101%
Cc1ccc(Nc2nccc(N(C)c3ccc4c(C)n(C)nc4c3)n2)cc1S(N)(=O)=O — inhibition (enzyme activity; inhibitor; 10 µM): 5%
Cc1ccc(NC(=O)c2ccc(C)c(C(F)(F)F)c2)cc1C#Cc1nn(C2CCC(O)CC2)c2ncnc(N)c12 (centres unmarked) — remaining signal (cell-free assay; 10 µM): 96%
O=C(Nc1cnn(-c2csc(C(=O)NC3COC3)c2)c1)Nc1ccccc1Cl — remaining activity (enzyme activity; inhibitor; 5 µM): 91.5%
CCCOc1ccc(OC)c(F)c1C(=O)c1ccc(C(=O)N[C@@H]2CNC[C@H]2NC(=O)c2ccc3[nH]ncc3c2)cc1 — remaining activity (enzyme activity; inhibitor; 10 µM): 87%
CNC(=O)c1cc(Oc2ccc(NC(=O)Nc3ccc(Cl)c(C(F)(F)F)c3)cc2)ccn1 — inhibition (enzyme activity; inhibitor; 0.3 µM): -4%
O=C(Nc1cnn(-c2csc(C(=O)NC3COC3)c2)c1)Nc1c(F)cccc1Cl — remaining activity (enzyme activity; inhibitor; 5 µM): 95.1%
